# In ChEMBL document CHEMBL1125605 (1991):
# Columns and labels:
# Format in all cases: functional
# E6SM [1] = assay: Concentration required to inhibit HSV-1 (KOS) induced cytopathogenicity in E6SM cells by 50%.; settings: Homo sapiens
# E6SM [2] = assay: Concentration required to inhibit HSV-1 (McIntyre) induced cytopathogenicity in E6SM cells by 50%.; settings: Homo sapiens
# E6SM [3] = assay: Concentration required to inhibit HSV-2(196) induced cytopathogenicity in E6SM cells by 50%.; settings: Homo sapiens
# E6SM [4] = assay: Concentration required to cause a microscopically detectable alteration of normal cell morphology in E6SM cells; settings: Homo sapiens; read-out: MIC
# In short: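 Uninfected E6SM human embryonic skin-muscle fibroblasts were exposed to compound and examined under the microscope. The value is the minimum concentration that caused a detectable alteration of normal cell morphology.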
# E6SM [5] = assay: Concentration required to inhibit HSV-1 (F) induced cytopathogenicity in E6SM cells by 50%.; settings: Homo sapiens
# E6SM [6] = assay: Concentration required to inhibit HSV-2(G) induced cytopathogenicity in E6SM cells by 50%.; settings: Homo sapiens
# E6SM [7] = assay: Concentration required to inhibit HSV-2(lyons) induced cytopathogenicity in E6SM cells by 50%.; settings: Homo sapiens
# E6SM [8] = assay: Concentration required to inhibit TK-HSV-1 (B2006) induced cytopathogenicity in E6SM cells by 50%.; settings: Homo sapiens
# E6SM [9] = assay: Concentration required to inhibit TK-HSV-1 (VMW1837) induced cytopathogenicity in E6SM cells by 50%.; settings: Homo sapiens
# E6SM [10] = assay: oncentration required to inhibit VV induced cytopathogenicity in E6SM cells by 50%.; settings: Homo sapiens
# HEL [11] = assay: Concentration required to cause 50% reduction in HEL cell growth.; settings: Homo sapiens; read-out: MIC
# In short: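 Cytotoxicity was measured as inhibition of growth of HEL human embryonic lung fibroblasts. The value is the compound concentration that reduced cell growth by 50%.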
# HEL [12] = assay: Concentration required to inhibit CMV (Davis) induced cytopathogenicity in HEL cells by 50%.; settings: Homo sapiens
# HEL [13] = assay: Concentration required to inhibit TK-VZV (07-1) induced cytopathogenicity in HEL cells by 50%.; settings: Homo sapiens
# HEL [14] = assay: Concentration required to inhibit TK-VZV (YSR) induced cytopathogenicity in HEL cells by 50%.; settings: Homo sapiens
# HEL [15] = assay: Concentration required to inhibit VZV (YS) induced cytopathogenicity in HEL cells by 50%.; settings: Homo sapiens
# HEL [16] = assay: Concentration required to inhibit VZV (oka) induced cytopathogenicity in HEL cells by 50%.; settings: Homo sapiens
# HEL [17] = assay: Concentration required to inhibit CMV (AD-169) induced cytopathogenicity in HEL cells by 50%.; settings: Homo sapiens
# E6SM [18] = assay: Concentration required to inhibit VSV induced cytopathogenicity in E6SM cells by 50%.; settings: Homo sapiens
# In short: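 Antiviral assay in E6SM human embryonic skin-muscle fibroblasts, with cells infected by vesicular stomatitis virus (VSV) in microtiter plates. Virus-induced cytopathogenicity is assessed. The value is the compound concentration that reduces VSV-induced cytopathogenicity by 50%.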
SMILES,MIC (E6SM [1]),MIC (E6SM [2]),MIC (E6SM [3]),minimum cytotoxic concentration (morphology alteration) (E6SM [4]),MIC (E6SM [5]),MIC (E6SM [6]),MIC (E6SM [7]),MIC (E6SM [8]),MIC (E6SM [9]),MIC (E6SM [10]),CC50 (50% cell growth inhibitory concentration) (HEL [11]),MIC (HEL [12]),MIC (HEL [13]),MIC (HEL [14]),MIC (HEL [15]),MIC (HEL [16]),MIC (HEL [17]),MIC (E6SM [18])
O=c1[nH]c(=O)n([C@H]2C[C@H](O)[C@@H](CO)O2)cc1-c1ccc(Cl)o1,0.2 µg/mL,0.4 µg/mL,150 µg/mL,> 400 µg/mL,0.2 µg/mL,150 µg/mL,150 µg/mL,150 µg/mL,150 µg/mL,45 µg/mL,105 µg/mL,> 100 µg/mL,> 100 µg/mL,> 100 µg/mL,3 µg/mL,2.5 µg/mL,> 100 µg/mL,> 200 µg/mL
O=c1[nH]c(=O)n([C@@H]2C[C@H](O)[C@@H](CO)O2)cc1-c1cccs1,> 200 µg/mL,–,150 µg/mL,> 400 µg/mL,–,> 300 µg/mL,100 µg/mL,> 200 µg/mL,150 µg/mL,> 200 µg/mL,180 µg/mL,–,85 µg/mL,80 µg/mL,> 100 µg/mL,75 µg/mL,> 100 µg/mL,–
O=c1[nH]c(=O)n([C@H]2C[C@H](O)[C@@H](CO)O2)cc1-c1ccc(Br)s1,0.03 µg/mL,0.02 µg/mL,> 200 µg/mL,> 400 µg/mL,0.07 µg/mL,150 µg/mL,150 µg/mL,150 µg/mL,150 µg/mL,70 µg/mL,155 µg/mL,> 100 µg/mL,> 40 µg/mL,> 40 µg/mL,0.03 µg/mL,0.03 µg/mL,> 100 µg/mL,–
Nc1nc(=O)n([C@H]2C[C@H](O)[C@@H](CO)O2)cc1-c1cccs1,1.3 µg/mL,0.07 µg/mL,20 µg/mL,> 200 µg/mL,0.4 µg/mL,45 µg/mL,20 µg/mL,> 100 µg/mL,> 100 µg/mL,20 µg/mL,45 µg/mL,40 µg/mL,8 µg/mL,30 µg/mL,4 µg/mL,3 µg/mL,60 µg/mL,–
O=c1[nH]c(=O)n([C@H]2C[C@H](O)[C@@H](CO)O2)cc1-c1ccco1,0.2 µg/mL,0.2 µg/mL,> 400 µg/mL,> 400 µg/mL,0.2 µg/mL,200 µg/mL,> 400 µg/mL,150 µg/mL,300 µg/mL,–,100 µg/mL,> 400 µg/mL,155 µg/mL,220 µg/mL,7 µg/mL,4 µg/mL,> 400 µg/mL,300 µg/mL
O=c1[nH]c(=O)n([C@H]2C[C@H](O)[C@@H](CO)O2)cc1/C=C/Br [BRIVUDINE],0.02 µg/mL,0.02 µg/mL,> 400 µg/mL,> 400 µg/mL,0.02 µg/mL,20 µg/mL,10 µg/mL,20 µg/mL,4 µg/mL,0.07 µg/mL,–,250 µg/mL,> 40 µg/mL,> 40 µg/mL,0.001 µg/mL,0.001 µg/mL,250 µg/mL,400 µg/mL
Cn1ccnc1-c1cn([C@H]2C[C@H](O)[C@@H](CO)O2)c(=O)[nH]c1=O,> 200 µg/mL,> 200 µg/mL,> 200 µg/mL,> 200 µg/mL,> 200 µg/mL,> 200 µg/mL,> 200 µg/mL,> 200 µg/mL,> 200 µg/mL,> 200 µg/mL,> 200 µg/mL,> 400 µg/mL,> 400 µg/mL,> 400 µg/mL,> 400 µg/mL,> 400 µg/mL,> 400 µg/mL,–
O=c1[nH]c(=O)n([C@H]2C[C@H](O)[C@@H](CO)O2)cc1-c1cccs1,0.45 µg/mL,0.1 µg/mL,150 µg/mL,> 400 µg/mL,0.2 µg/mL,250 µg/mL,100 µg/mL,300 µg/mL,150 µg/mL,> 400 µg/mL,> 200 µg/mL,250 µg/mL,180 µg/mL,> 400 µg/mL,41 µg/mL,18 µg/mL,250 µg/mL,–
O=c1[nH]c(=O)n([C@H]2C[C@H](O)[C@@H](CO)O2)cc1-c1ccc(Br)o1,0.15 µg/mL,0.2 µg/mL,150 µg/mL,> 400 µg/mL,0.1 µg/mL,150 µg/mL,300 µg/mL,100 µg/mL,–,70 µg/mL,125 µg/mL,> 100 µg/mL,> 100 µg/mL,> 100 µg/mL,3 µg/mL,3 µg/mL,> 100 µg/mL,> 200 µg/mL
O=c1[nH]c(=O)n([C@H]2C[C@H](O)[C@@H](CO)O2)cc1-c1ccc(Cl)s1,0.02 µg/mL,0.004 µg/mL,> 200 µg/mL,> 400 µg/mL,0.04 µg/mL,> 200 µg/mL,> 200 µg/mL,> 200 µg/mL,> 200 µg/mL,> 200 µg/mL,> 50 µg/mL,–,35 µg/mL,65 µg/mL,0.02 µg/mL,0.02 µg/mL,> 40 µg/mL,–
CC1[C@@H](O)[C@@H](CO)O[C@@H]1n1cc(I)c(=O)[nH]c1=O (stereo partly drawn),300 µg/mL,300 µg/mL,300 µg/mL,> 400 µg/mL,300 µg/mL,300 µg/mL,300 µg/mL,300 µg/mL,150 µg/mL,> 400 µg/mL,> 200 µg/mL,–,90 µg/mL,170 µg/mL,10 µg/mL,15 µg/mL,400 µg/mL,300 µg/mL
O=c1[nH]c(=O)n(C2O[C@H](CO)[C@@H](O)[C@@H]2O)cc1-c1cccs1 (stereo partly drawn),0.2 µg/mL,0.07 µg/mL,100 µg/mL,> 400 µg/mL,0.2 µg/mL,20 µg/mL,20 µg/mL,> 400 µg/mL,> 400 µg/mL,> 400 µg/mL,> 200 µg/mL,250 µg/mL,370 µg/mL,> 400 µg/mL,6.5 µg/mL,5.5 µg/mL,250 µg/mL,–
O=c1[nH]c(=O)n([C@@H]2C[C@@H](O)[C@@H](CO)O2)cc1-c1ccco1,55 µg/mL,70 µg/mL,150 µg/mL,> 400 µg/mL,40 µg/mL,300 µg/mL,150 µg/mL,> 200 µg/mL,70 µg/mL,300 µg/mL,110 µg/mL,> 100 µg/mL,260 µg/mL,240 µg/mL,240 µg/mL,210 µg/mL,> 100 µg/mL,–
